The source made the active and inactive calls. The calls are words filed in the database; no cut-off is given here.
Tests used:
CD4+ve Th [1] = test: Inhibition of anti-CD3/CD28 antibodies stimulated-IFN-gamma production in BALB/c mouse CD4+ T cells at 100 to 400 nM measured after 48 hrs by ELISA; type: functional, cell-based; settings: dose 100-400 nM
How it was run: (§1)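 Supernatants of BALB/c splenic CD4+ T cells, purified by immunomagnetic negative selection (>98% purity). Cells stimulated with anti-CD3 (5 µg/ml) plus anti-CD28 (2 µg/ml) in RPMI 1640 with 10% FBS and penicillin/streptomycin at 37 °C, 5% CO₂. Compound is given from DMSO stock diluted in medium at increasing concentrations for 48 h. Mouse IFN-γ or IL-4 measured by ELISA kit.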

CD4+ve Th [2] = test: Inhibition of anti-CD3/CD28 antibodies stimulated-IL-4 production in BALB/c mouse CD4+ T cells at 100 to 400 nM measured after 48 hrs by ELISA; type: functional, cell-based; settings: dose 100-400 nM; how it was run: as §1
[3] = Inhibition of anti-CD3/CD28 antibodies-stimulated BALB/c mouse CD4+ T cell activation assessed as frequency of CD4+/CD69+ T cells at 400 nM measured after 48 hrs by flow cytometric analysis (reference value: 14.9%); type: functional, CD4+ve Th; parameters: scale not given: the % may be the effect or the level left
How it was run: (§2)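 Purified BALB/c splenic CD4+ T cells (negative selection) stimulated with anti-CD3 plus anti-CD28 in RPMI 1640/10% FBS with compound for 24 or 48 h. Cells Fc-blocked with anti-CD16/CD32, then stained with FITC-CD3, PE-CD25, APC-CD4 and BV421-CD69. Analyzed by flow cytometry. Data as mean ± SD; one-way ANOVA with Dunnett's test.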

[4] = biological target: T1, Tyrosine-protein kinase ZAP-70 (Homo sapiens, UniProt P43403); test: Inhibition of N-terminal GST-fused human recombinant full length ZAP70 (1 to 619 residues) expressed in baculovirus-infected Sf21 cells using FAM-22 peptide as substrate preincubated with enzyme for 10 mins followed by substrate addition for 30 mins in presence of ATP by caliper mobility shift assay
T1 sequence (P43403 whole entry): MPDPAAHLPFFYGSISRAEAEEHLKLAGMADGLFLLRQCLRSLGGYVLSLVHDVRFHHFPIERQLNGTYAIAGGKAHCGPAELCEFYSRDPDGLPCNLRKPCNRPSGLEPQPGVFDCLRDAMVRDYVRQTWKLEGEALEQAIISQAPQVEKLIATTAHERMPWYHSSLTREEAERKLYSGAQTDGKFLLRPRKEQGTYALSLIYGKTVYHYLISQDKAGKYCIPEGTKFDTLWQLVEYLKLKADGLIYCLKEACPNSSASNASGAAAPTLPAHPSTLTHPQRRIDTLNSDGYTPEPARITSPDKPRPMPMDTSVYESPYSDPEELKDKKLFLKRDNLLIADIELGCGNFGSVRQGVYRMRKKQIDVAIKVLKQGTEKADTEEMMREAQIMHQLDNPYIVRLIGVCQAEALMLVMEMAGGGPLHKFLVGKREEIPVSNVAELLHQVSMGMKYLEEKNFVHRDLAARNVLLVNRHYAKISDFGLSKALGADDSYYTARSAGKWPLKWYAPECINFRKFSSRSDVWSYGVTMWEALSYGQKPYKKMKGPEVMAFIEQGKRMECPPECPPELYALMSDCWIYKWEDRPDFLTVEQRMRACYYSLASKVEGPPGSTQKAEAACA

[5] = biological target: Tyrosine-protein kinase SYK (Homo sapiens, UniProt P43405); test: Inhibition of N-terminal GST-fused human recombinant full length SYK (1 to 635 residues) expressed in baculovirus-infected Sf21 cells using FAM-22 peptide as substrate preincubated with enzyme for 10 mins followed by substrate addition for 30 mins in presence of ATP by caliper mobility shift assay
[6] = biological target: Tyrosine-protein kinase ABL1 (Homo sapiens, UniProt P00519); test: Inhibition of ABL (unknown origin)
[7] = biological target: Tyrosine-protein kinase BTK (Homo sapiens, UniProt Q06187); test: Inhibition of BTK (unknown origin)
[8] = biological target: Tyrosine-protein kinase HCK (Homo sapiens, UniProt P08631); test: Inhibition of HCK (unknown origin)
[9] = biological target: T2, Tyrosine-protein kinase ITK/TSK (Homo sapiens, UniProt Q08881); test: Inhibition of ITK (unknown origin)
T2 sequence (Q08881 whole entry): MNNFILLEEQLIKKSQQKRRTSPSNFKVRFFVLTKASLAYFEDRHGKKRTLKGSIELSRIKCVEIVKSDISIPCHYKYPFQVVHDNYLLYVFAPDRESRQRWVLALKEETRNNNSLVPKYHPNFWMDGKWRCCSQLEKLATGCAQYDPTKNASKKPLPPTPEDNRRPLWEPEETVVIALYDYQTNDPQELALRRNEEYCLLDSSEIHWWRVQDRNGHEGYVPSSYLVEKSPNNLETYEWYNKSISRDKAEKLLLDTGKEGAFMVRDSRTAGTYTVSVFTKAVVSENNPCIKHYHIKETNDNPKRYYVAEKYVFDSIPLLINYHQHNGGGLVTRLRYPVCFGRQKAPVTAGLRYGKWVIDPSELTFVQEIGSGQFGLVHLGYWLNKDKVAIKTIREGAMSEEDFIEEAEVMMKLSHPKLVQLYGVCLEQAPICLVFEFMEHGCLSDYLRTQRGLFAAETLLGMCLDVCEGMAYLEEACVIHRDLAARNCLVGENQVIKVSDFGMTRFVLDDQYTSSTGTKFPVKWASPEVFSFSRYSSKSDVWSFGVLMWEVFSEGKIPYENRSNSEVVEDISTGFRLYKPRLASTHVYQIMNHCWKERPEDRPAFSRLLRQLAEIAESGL

[10] = biological target: Tyrosine-protein kinase JAK1 (Homo sapiens, UniProt P23458); test: Inhibition of JAK1 (unknown origin)
[11] = biological target: Tyrosine-protein kinase JAK2 (Homo sapiens, UniProt O60674); test: Inhibition of JAK2 (unknown origin)
[12] = biological target: Tyrosine-protein kinase Lck (Homo sapiens, UniProt P06239); test: Inhibition of LCK (unknown origin)
[13] = biological target: Proto-oncogene tyrosine-protein kinase Src (Homo sapiens, UniProt P12931); test: Inhibition of SRC (unknown origin)
[14] = biological target: Non-receptor tyrosine-protein kinase TYK2 (Homo sapiens, UniProt P29597); test: Inhibition of TYK2 (unknown origin)
CD4+ve Th [15] = test: Inhibition of anti-CD3/CD28 antibodies-stimulated BALB/c mouse CD4+ T cell proliferation measured after 48 hrs by [3H]thymidine incorporation based beta scintillation counting analysis; type: functional, tissue-based; settings: dose 100-400 nM
How it was run: (§3)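 Purified BALB/c splenic CD4+ T cells stimulated with anti-CD3 plus anti-CD28 in RPMI 1640/10% FBS with compound (DMSO stock diluted in medium). After 48 h, cultures pulsed with [³H]thymidine 0.5 µCi/well. Incorporated radioactivity counted by beta scintillation.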

[16] = Inhibition of anti-CD3/CD28 antibodies-stimulated BALB/c mouse CD4+ T cell proliferation at 400 nM measured after 48 hrs by [3H]thymidine incorporation based beta scintillation counting analysis; type: functional; settings: CD4+ve Th; how it was run: as §3
CD4+ve Th [17] = test: Inhibition of anti-CD3/CD28 antibodies-stimulated BALB/c mouse CD4+ T cell division measured after 72 hrs by CFSE-labeled flow cytometry; type: functional, tissue-based; settings: dose 100-400 nM
How it was run: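 Purified BALB/c CD4+ T cells labeled with CFSE at 37 °C for 5 min and washed in RPMI 1640/20% FBS. Cells cultured with anti-CD3 ([…]) plus anti-CD28 ([…]) in RPMI 1640/10% FBS with compound for 72 h. Division read as CFSE dilution by flow cytometry.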

[18] = biological target: T3, Tyrosine-protein kinase ZAP-70 (Homo sapiens) (UniProt P43403); test: Covalent binding affinity at C346 residue of N-terminal GST-fused human recombinant full length ZAP70 (1 to 619 residues) expressed in baculovirus-infected Sf21 cells at 55 nM preincubated for 5 mins followed by DTT challenge for 10 mins and measured after 18 hrs following trypsin digestion by mass spectrometry; settings: time 1095.0 min
T3 sequence (whole entry): T1 sequence (P43403 whole entry)
How it was run: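 Recombinant ZAP-70 at 75 nM final in assay buffer (0.01% Triton X-100, 50 mM HEPES, 5 mM MgCl₂, 1 mM MnCl₂). Compound added to 55 nM final and incubated 5 min at 28 °C. DTT then added to 2 mM final for 10 min at room temperature. Trypsin digestion at 37 °C for 18 h, stopped with TFA, C18 desalting. Modified sites mapped by nano-LC–MS/MS.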

[19] = Inhibition of anti-CD3/CD28 antibodies-stimulated BALB/c mouse CD4+ T cell activation assessed as frequency of CD4+/CD69+ T cells at 200 nM measured after 48 hrs by flow cytometric analysis (reference value: 14.9%); type: functional, CD4+ve Th; parameters: scale not given: the % may be the effect or the level left; how it was run: as §2
[20] = Inhibition of anti-CD3/CD28 antibodies-stimulated BALB/c mouse CD4+ T cell activation assessed as frequency of CD4+/CD69+ T cells at 100 nM measured after 48 hrs by flow cytometric analysis (reference value: 14.9%); type: functional, CD4+ve Th; parameters: scale not given: the % may be the effect or the level left; how it was run: as §2
[21] = Inhibition of anti-CD3/CD28 antibodies-stimulated BALB/c mouse CD4+ T cell activation assessed as frequency of CD4+/CD69+ T cells at 100 nM measured after 24 hrs by flow cytometric analysis (reference value: 2.51%); type: functional, CD4+ve Th; parameters: scale not given: the % may be the effect or the level left; how it was run: as §2
[22] = Inhibition of anti-CD3/CD28 antibodies-stimulated BALB/c mouse CD4+ T cell activation assessed as frequency of CD4+/CD69+ T cells at 200 nM measured after 24 hrs by flow cytometric analysis (reference value: 2.51%); type: functional, CD4+ve Th; parameters: scale not given: the % may be the effect or the level left; how it was run: as §2
[23] = Inhibition of anti-CD3/CD28 antibodies-stimulated BALB/c mouse CD4+ T cell activation assessed as frequency of CD4+/CD69+ T cells at 400 nM measured after 24 hrs by flow cytometric analysis (reference value: 2.51%); type: functional, CD4+ve Th; parameters: scale not given: the % may be the effect or the level left; how it was run: as §2
CD4+ve Th [24] = test: Inhibition of anti-CD3/CD28 antibodies-stimulated BALB/c mouse CD4+ T cell activation assessed as reduction in CD25 expression measured after 24 to 48 hrs by flow cytometric analysis; type: functional, tissue-based; settings: time 24-48 hrs; how it was run: as §2

Tyrosine-protein kinase JAK2, sequence (O60674 whole entry): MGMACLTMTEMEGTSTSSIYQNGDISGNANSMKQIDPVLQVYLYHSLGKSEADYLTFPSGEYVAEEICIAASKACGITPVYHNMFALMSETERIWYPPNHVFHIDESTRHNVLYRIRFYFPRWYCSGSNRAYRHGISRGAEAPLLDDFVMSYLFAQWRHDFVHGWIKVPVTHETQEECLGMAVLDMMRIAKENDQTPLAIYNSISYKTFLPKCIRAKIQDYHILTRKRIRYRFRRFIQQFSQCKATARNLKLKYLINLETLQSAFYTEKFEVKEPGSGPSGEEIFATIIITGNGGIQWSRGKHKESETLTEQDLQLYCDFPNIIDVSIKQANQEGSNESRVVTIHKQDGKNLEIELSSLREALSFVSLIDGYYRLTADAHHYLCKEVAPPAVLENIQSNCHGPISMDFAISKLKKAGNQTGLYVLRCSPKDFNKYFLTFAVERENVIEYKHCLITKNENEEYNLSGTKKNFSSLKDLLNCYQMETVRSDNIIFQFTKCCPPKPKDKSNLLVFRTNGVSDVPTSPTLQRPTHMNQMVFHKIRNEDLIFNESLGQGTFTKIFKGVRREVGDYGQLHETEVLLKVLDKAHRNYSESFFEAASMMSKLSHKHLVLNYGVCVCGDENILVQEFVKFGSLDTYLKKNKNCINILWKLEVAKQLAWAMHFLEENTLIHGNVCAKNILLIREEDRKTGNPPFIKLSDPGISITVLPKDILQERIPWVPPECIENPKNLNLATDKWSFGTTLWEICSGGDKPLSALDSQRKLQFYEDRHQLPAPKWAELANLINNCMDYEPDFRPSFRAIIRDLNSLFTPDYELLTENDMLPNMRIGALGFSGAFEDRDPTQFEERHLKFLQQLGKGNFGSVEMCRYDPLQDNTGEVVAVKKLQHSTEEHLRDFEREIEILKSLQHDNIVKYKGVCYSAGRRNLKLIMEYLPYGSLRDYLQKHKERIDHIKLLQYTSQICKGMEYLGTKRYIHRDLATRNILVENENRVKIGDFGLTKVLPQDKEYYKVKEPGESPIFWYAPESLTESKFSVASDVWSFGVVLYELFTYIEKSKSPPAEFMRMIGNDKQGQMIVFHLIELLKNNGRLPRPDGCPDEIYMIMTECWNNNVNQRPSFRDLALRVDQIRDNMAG
Tyrosine-protein kinase JAK1, sequence (P23458 whole entry): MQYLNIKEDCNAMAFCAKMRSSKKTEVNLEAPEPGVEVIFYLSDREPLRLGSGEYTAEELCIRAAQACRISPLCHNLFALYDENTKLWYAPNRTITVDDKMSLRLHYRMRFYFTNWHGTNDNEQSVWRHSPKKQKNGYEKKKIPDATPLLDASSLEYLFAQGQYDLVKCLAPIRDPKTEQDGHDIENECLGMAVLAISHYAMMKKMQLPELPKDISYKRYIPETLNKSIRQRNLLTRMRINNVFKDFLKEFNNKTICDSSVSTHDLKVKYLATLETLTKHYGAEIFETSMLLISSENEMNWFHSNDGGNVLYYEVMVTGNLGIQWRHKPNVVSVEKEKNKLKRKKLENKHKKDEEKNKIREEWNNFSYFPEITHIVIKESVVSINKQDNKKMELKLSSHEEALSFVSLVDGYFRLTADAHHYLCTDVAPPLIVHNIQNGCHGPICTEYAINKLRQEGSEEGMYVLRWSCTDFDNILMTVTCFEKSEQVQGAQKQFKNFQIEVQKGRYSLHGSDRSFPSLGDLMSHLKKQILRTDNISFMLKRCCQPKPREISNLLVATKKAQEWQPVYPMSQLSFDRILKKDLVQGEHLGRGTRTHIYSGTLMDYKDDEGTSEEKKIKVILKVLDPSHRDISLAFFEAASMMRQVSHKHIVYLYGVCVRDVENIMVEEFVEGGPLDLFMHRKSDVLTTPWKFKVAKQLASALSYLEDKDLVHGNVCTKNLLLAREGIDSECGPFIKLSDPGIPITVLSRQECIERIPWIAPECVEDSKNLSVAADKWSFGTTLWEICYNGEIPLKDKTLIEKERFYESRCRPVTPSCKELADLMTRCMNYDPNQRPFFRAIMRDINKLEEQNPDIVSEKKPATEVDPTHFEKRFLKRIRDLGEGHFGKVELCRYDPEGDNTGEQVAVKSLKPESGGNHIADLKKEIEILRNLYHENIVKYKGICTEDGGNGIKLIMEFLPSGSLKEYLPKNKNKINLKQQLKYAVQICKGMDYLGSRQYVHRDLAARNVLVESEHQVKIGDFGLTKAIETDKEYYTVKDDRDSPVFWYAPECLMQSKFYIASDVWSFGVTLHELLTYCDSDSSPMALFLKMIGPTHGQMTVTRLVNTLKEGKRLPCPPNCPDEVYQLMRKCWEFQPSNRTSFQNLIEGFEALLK
Tyrosine-protein kinase HCK, sequence (P08631 whole entry): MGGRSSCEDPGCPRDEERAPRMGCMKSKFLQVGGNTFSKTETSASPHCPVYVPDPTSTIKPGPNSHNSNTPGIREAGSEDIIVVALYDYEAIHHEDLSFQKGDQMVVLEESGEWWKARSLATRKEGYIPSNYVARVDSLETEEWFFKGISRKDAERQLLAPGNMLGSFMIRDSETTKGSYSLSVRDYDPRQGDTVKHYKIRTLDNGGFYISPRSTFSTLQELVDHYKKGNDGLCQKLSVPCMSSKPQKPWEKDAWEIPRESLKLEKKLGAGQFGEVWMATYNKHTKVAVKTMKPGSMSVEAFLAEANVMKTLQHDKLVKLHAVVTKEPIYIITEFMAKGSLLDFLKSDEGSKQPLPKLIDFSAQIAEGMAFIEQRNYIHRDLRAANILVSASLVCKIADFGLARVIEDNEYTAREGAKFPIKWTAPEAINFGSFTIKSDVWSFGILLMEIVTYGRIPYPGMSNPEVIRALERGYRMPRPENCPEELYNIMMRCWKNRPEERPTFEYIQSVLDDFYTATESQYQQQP
Tyrosine-protein kinase BTK, sequence (Q06187 whole entry): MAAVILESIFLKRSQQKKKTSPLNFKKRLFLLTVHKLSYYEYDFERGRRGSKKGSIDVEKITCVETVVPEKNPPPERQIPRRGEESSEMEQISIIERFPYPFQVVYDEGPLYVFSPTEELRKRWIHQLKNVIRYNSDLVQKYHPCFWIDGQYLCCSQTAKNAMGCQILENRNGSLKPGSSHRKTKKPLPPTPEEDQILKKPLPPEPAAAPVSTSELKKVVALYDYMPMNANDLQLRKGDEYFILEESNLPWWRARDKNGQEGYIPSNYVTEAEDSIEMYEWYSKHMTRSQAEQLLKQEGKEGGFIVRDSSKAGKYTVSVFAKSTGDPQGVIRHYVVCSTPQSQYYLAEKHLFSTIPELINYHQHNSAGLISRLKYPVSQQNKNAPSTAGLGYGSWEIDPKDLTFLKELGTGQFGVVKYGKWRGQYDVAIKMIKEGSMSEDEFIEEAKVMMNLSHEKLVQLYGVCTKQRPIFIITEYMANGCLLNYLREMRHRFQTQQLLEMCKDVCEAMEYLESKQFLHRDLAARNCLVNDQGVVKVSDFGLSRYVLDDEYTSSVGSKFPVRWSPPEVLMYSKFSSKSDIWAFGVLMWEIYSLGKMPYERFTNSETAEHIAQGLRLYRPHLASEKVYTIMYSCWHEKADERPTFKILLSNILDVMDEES
Proto-oncogene tyrosine-protein kinase Src, sequence (P12931 2-536 limits assumed): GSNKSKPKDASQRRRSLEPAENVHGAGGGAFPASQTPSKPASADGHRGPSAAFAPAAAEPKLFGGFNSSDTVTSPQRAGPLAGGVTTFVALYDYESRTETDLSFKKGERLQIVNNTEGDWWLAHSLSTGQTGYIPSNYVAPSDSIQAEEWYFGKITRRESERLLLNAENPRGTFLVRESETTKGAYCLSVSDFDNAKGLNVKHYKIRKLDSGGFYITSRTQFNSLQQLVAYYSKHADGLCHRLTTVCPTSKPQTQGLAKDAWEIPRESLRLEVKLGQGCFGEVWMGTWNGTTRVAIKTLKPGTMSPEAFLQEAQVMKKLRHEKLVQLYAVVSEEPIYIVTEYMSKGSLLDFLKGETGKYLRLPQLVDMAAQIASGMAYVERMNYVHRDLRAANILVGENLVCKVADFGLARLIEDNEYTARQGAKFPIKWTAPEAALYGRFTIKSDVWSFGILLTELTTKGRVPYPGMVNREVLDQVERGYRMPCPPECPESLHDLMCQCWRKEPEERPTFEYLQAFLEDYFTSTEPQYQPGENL
Tyrosine-protein kinase Lck, sequence (P06239 whole entry): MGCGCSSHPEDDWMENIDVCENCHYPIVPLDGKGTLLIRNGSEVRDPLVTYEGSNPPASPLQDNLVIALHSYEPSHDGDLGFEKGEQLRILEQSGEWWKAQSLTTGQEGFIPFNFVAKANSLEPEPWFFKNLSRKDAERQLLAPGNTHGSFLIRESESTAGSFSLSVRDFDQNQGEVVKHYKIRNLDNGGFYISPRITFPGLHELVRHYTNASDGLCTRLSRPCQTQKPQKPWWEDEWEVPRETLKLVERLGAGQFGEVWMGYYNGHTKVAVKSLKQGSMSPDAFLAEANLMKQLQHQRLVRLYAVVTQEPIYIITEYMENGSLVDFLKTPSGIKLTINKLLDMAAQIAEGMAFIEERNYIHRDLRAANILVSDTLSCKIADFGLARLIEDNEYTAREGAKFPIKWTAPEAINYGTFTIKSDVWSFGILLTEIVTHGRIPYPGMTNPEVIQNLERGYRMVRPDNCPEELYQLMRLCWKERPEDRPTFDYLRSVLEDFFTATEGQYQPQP

With `COc1cc(Nc2nc(NCc3cccc(NC(=O)CCl)c3)n3ccnc3c2C(N)=O)cc(OC)c1` the inhibition (CD4+ve Th [1]) was “Active”, the inhibition (CD4+ve Th [2]) was “Active” and the Activity [3] was 3.64%. The IC50 [4] was 0.055 µM, the IC50 [5] was greater than 1 µM and the IC50 [6] was greater than 1 µM. It also gave an IC50 [7] greater than 1 µM, an IC50 [8] greater than 1 µM and an IC50 [9] greater than 1 µM. The IC50 [10] was greater than 1 µM, the IC50 [11] was greater than 1 µM and the IC50 [12] was greater than 1 µM. The IC50 [13] was greater than 1 µM, the IC50 [14] was greater than 1 µM and the inhibition (CD4+ve Th [15]) was “Dose-Dependent Effect”. The inhibition at 0.4 µM [16] was 100%, the inhibition (CD4+ve Th [17]) was “Dose-Dependent Effect” and the Activity [18] was “Active”. For the same compound, the Activity [19] was 4.47%, the Activity [20] was 9.83% and the Activity [21] was 1.55%. For the same compound, the Activity [22] was 0.932%, the Activity [23] was 0.925% and the inhibition (CD4+ve Th [24]) was “Active”.

From ChEMBL document CHEMBL4819075, “Discovery of a potent, selective, and covalent ZAP-70 kinase inhibitor” (Eur J Med Chem, 2021)
